Results published in ChEMBL document CHEMBL1212832, “Antiprotozoal steroidal saponins from the marine sponge Pandaros acanthifolium” (J Nat Prod, 2010).
Active and inactive are the calls of the source. The rule behind the calls is not given here.

How the values were obtained:
[1] = Inhibition of Plasmodium falciparum recombinant FabI at 20 ug/mL by spectrophotometric analysis
[2] = target: T1, 3-oxoacyl-acyl-carrier protein reductase (Plasmodium falciparum) (UniProt Q965D6); assay: Inhibition of Plasmodium falciparum recombinant FabG at 20 ug/mL by spectrophotometric analysis
T1 sequence (whole entry): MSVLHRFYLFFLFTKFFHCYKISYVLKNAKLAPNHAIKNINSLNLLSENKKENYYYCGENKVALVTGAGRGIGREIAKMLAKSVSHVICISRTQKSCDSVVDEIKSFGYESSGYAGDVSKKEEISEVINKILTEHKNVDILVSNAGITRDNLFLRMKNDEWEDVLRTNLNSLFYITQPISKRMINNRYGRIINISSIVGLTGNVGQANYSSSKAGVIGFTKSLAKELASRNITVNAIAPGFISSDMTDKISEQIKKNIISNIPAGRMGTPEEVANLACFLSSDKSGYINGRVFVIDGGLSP

[3] = target: T2, Fatty acid synthase (Plasmodium falciparum) (UniProt Q965D7); assay: Inhibition of Plasmodium falciparum recombinant FabZ at 20 ug/mL by spectrophotometric analysis
T2 sequence (whole entry): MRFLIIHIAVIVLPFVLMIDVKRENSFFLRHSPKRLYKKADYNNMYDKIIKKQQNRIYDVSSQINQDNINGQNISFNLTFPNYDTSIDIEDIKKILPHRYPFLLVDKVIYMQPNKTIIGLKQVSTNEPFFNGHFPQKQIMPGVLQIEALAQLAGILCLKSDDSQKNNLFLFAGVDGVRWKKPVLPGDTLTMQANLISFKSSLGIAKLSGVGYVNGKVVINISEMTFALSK

Trypanosoma cruzi = assay: Trypanocidal activity against trypomastigote form of Trypanosoma cruzi Tulahuen infected in rat L6 cells after 96 hrs; assay type: functional, organism-based; settings: L6, 96 h
Method in brief: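 L6 cells seeded at 2000 per well in RPMI 1640 with 10% FBS, 2 mM L-glutamine; after 24 h, 5000 trypomastigotes of the LacZ-expressing C2C4 line added. After 48 h, medium replaced with seven 3-fold dilutions (90–0.12 µg/mL) for 96 h.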

Leishmania donovani = assay: Antileishmanial activity against Leishmania donovani (MHOM/ET/67/L82) amastigotes after 72 hrs; assay type: functional, organism-based; settings: MHOM/ET/67/L82, 72 h
Plasmodium falciparum = assay: Antimalarial activity against chloroquine and pyrimethamine-resistant Plasmodium falciparum K1 assessed as inhibition of [3H]hypoxanthine incorporation after 48 hrs by scintillation counting; assay type: functional, organism-based
Method in brief: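 K1 strain (chloroquine- and pyrimethamine-resistant) cultured in RPMI 1640 with 5% Albumax II, 0.2% w/v glucose, 0.03% L-glutamine. Two-fold dilution series from DMSO stocks, final DMSO ≤0.25%. 48 h at 37 °C, then 0.1 µCi [3H]-hypoxanthine added and incubated 24 h more. Freeze-stopped at -80 °C, harvested onto glass fiber filters, scintillation counted. IC50 calculated. Chloroquine as standard.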

L6 = assay: Cytotoxicity against rat L6 cells after 72 hrs by Alamar blue assay; assay type: cell-based; settings: l6, 72 h
Method in brief: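 4 × 10^4 L6 cells per well in RPMI 1640 with 10% FBS and L-glutamine, exposed 72 h to seven 3-fold dilutions (90–0.12 µg/mL). Resazurin (Alamar Blue) added for 2 h, fluorescence read at ex 536/em 588 nm.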

[4] = system: Trypanosoma brucei rhodesiense; assay: Trypanocidal activity against Trypanosoma brucei rhodesiense STIB 900 after 72 hrs; assay type: functional, organism-based; settings: STIB 900, 72 h
Method in brief: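 Bloodstream forms (10^4 per well) in MEM with 25 mM HEPES, extra glucose, non-essential amino acids, 2-mercaptoethanol, pyruvate and 15% heat-inactivated horse serum; seven 3-fold dilutions from 90 to 0.12 µg/mL, 72 h at 37 °C, 5% CO2. Resazurin added for 2–4 h, fluorescence at ex 536/em 588 nm; melarsoprol as standard.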

SMILES | Activity [1] | Activity [2] | Activity [3] | IC50 (Trypanosoma cruzi) | IC50 (Leishmania donovani) | IC50 (Plasmodium falciparum) | Activity (L6) | IC50 [4]
CC[C@@H](C(=O)C[C@@H](C)C1=C(O)C(=O)[C@@H]2[C@@H]3CC[C@H]4C[C@@H](O[C@@H]5O[C@H](C(=O)O)[C@@H](O)[C@H](O)[C@H]5O)CC[C@]4(C)[C@H]3CC[C@]12C)C(C)C | inactive | inactive | inactive | – | – | – | – | –
O=C(Cn1ccnc1[N+](=O)[O-])NCc1ccccc1 [BENZNIDAZOLE] | – | – | – | 2.64 µM | – | – | – | –
CC[C@@H](C(=O)C[C@@H](C)C1=C(O)C(=O)[C@@H]2[C@@H]3CC[C@H]4C[C@@H](O[C@@H]5O[C@H](C(=O)OC)[C@@H](O)[C@H](O)[C@H]5O[C@@H]5O[C@H](CO)[C@@H](O)[C@H](O)[C@H]5O)CC[C@]4(C)[C@H]3CC[C@]12C)C(C)C [METHYL ESTER PANDAROSIDE A] | inactive | inactive | inactive | > 120 µM | 66.3 µM | > 25 µM | > 120 µM | 114 µM
COC(=O)[C@H]1O[C@@H](O[C@H]2CC[C@@]3(C)[C@@H](CC[C@H]4[C@H]5C(=O)C(O)=C([C@H](C)CC(=O)CC(C)C)[C@@]5(C)CC[C@@H]43)C2)[C@H](O[C@@H]2O[C@H](CO)[C@@H](O)[C@H](O)[C@H]2O)[C@@H](O)[C@@H]1O [METHYL ESTER PANDAROSIDE C] | inactive | inactive | inactive | 100 µM | 44.2 µM | > 25 µM | > 120 µM | 61.4 µM
COC(=O)[C@H]1O[C@@H](O[C@H]2CC[C@@]3(C)[C@@H](CC[C@H]4[C@H]5C(=O)C(O)=C([C@H](C)CC(=O)CC(C)C)[C@@]5(C)CC[C@@H]43)C2)[C@H](O)[C@@H](O)[C@@H]1O [METHYL ESTER PANDAROSIDE D] | inactive | inactive | inactive | 21.6 µM | 13.7 µM | 5.1 µM | 106 µM | 40.4 µM
C=C(C(=O)C[C@@H](C)C1=C(O)C(=O)[C@@H]2C3=C(CC[C@]12C)[C@@]1(C)CC[C@H](O[C@@H]2O[C@H](C(=O)OC)[C@@H](O)[C@H](O[C@@H]4OC[C@@H](O)[C@H](O)[C@H]4O)[C@H]2O)C[C@@H]1CC3)C(C)C [METHYL ESTER PANDAROSIDE E] | inactive | inactive | inactive | 61.9 µM | 41.3 µM | 5.9 µM | 76.9 µM | 14.3 µM
COC(=O)[C@H]1O[C@@H](O[C@H]2CC[C@]3(C)C4=C(CC[C@H]3C2)[C@H]2C(=O)C(O)=C([C@H](C)CC(=O)[C@H](C)C(C)C)[C@@]2(C)CC4)[C@H](O)[C@@H](O[C@@H]2OC[C@@H](O)[C@H](O)[C@H]2O)[C@@H]1O [METHYL ESTER PANDAROSIDE F] | inactive | inactive | inactive | 25.1 µM | 26.8 µM | 9.9 µM | 42.1 µM | 54.4 µM
CC[C@@H](C(=O)C[C@@H](C)C1=C(O)C(=O)[C@@H]2[C@@H]3CC[C@H]4C[C@@H](O[C@@H]5O[C@H](C(=O)OC)[C@@H](O)[C@H](O[C@@H]6OC[C@@H](O)[C@H](O)[C@H]6O)[C@H]5O)CC[C@]4(C)[C@H]3CC[C@]12C)C(C)C [METHYL ESTER PANDAROSIDE H] | inactive | inactive | inactive | 36.1 µM | 16.5 µM | 10.2 µM | 43.3 µM | 19.9 µM
CC[C@@H](C(=O)C[C@@H](C)C1=C(O)C(=O)[C@@H]2[C@@H]3CC[C@H]4C[C@@H](O[C@@H]5O[C@H](C(=O)OC)[C@@H](O[C@H]6O[C@H](C)[C@@H](O)[C@H](O)[C@@H]6O)[C@H](O)[C@H]5O)CC[C@]4(C)[C@H]3CC[C@]12C)C(C)C [METHYL ESTER PANDAROSIDE I] | inactive | inactive | inactive | 21.7 µM | 28.7 µM | 13 µM | 59.6 µM | 27.2 µM
CC[C@@H](C(=O)C[C@@H](C)C1=C(O)C(=O)[C@@H]2[C@@H]3CC[C@H]4C[C@@H](O[C@@H]5O[C@H](C(=O)O)[C@@H](O)[C@H](O)[C@H]5O[C@@H]5O[C@H](CO)[C@@H](O)[C@H](O)[C@H]5O)CC[C@]4(C)[C@H]3CC[C@]12C)C(C)C [PANDAROSIDE A] | inactive | inactive | inactive | 52.2 µM | 19.7 µM | 17.6 µM | 48.9 µM | 9.1 µM
CC(C)CC(=O)C[C@@H](C)C1=C(O)C(=O)[C@@H]2[C@@H]3CC[C@H]4C[C@@H](O[C@@H]5O[C@H](C(=O)O)[C@@H](O)[C@H](O)[C@H]5O[C@@H]5O[C@H](CO)[C@@H](O)[C@H](O)[C@H]5O)CC[C@]4(C)[C@H]3CC[C@]12C [PANDAROSIDE C] | inactive | inactive | inactive | > 120 µM | > 120 µM | > 25 µM | > 120 µM | 66.4 µM
CC(C)CC(=O)C[C@@H](C)C1=C(O)C(=O)[C@@H]2[C@@H]3CC[C@H]4C[C@@H](O[C@@H]5O[C@H](C(=O)O)[C@@H](O)[C@H](O)[C@H]5O)CC[C@]4(C)[C@H]3CC[C@]12C [PANDAROSIDE D] | inactive | inactive | inactive | 80.8 µM | 31 µM | 13.5 µM | 96.6 µM | 15.3 µM
C=C(C(=O)C[C@@H](C)C1=C(O)C(=O)[C@@H]2C3=C(CC[C@]12C)[C@@]1(C)CC[C@H](O[C@@H]2O[C@H](C(=O)O)[C@@H](O)[C@H](O[C@@H]4OC[C@@H](O)[C@H](O)[C@H]4O)[C@H]2O)C[C@@H]1CC3)C(C)C [PANDAROSIDE E] | inactive | inactive | inactive | 71.6 µM | 15.9 µM | 13.8 µM | 40.9 µM | 9.4 µM
CC(C)[C@@H](C)C(=O)C[C@@H](C)C1=C(O)C(=O)[C@@H]2C3=C(CC[C@]12C)[C@@]1(C)CC[C@H](O[C@@H]2O[C@H](C(=O)O)[C@@H](O)[C@H](O[C@@H]4OC[C@@H](O)[C@H](O)[C@H]4O)[C@H]2O)C[C@@H]1CC3 [PANDAROSIDE F] | inactive | inactive | inactive | 20.3 µM | 4.3 µM | 5.7 µM | 10.8 µM | 2.4 µM
CC[C@@H](C(=O)C[C@@H](C)C1=C(O)C(=O)[C@@H]2C3=CC[C@H]4C[C@@H](O[C@@H]5O[C@H](C(=O)O)[C@@H](O)[C@H](O[C@@H]6OC[C@@H](O)[C@H](O)[C@H]6O)[C@H]5O)CC[C@]4(C)[C@H]3CC[C@]12C)C(C)C [PANDAROSIDE G] | inactive | inactive | inactive | 9.7 µM | 1.3 µM | 2.5 µM | 5.4 µM | 0.8 µM
COc1cc([C@@H]2c3cc4c(cc3[C@H](O)[C@H]3COC(=O)[C@H]23)OCO4)cc(OC)c1OC [PODOFILOX] | – | – | – | – | – | – | 0.012 µM | –
